Two molecules from ChEMBL document CHEMBL4665829, “Synthesis, Structure-Activity Relationship, and Antimalarial Efficacy of 6-Chloro-2-arylvinylquinolines” (J Med Chem, 2020) can be followed below.

Data set [1] concerns Plasmodium falciparum. Nature of the data set: Antiplasmodial activity against late trophozoite synchronized chloroquine-resistant Plasmodium falciparum Dd2 reduction in microbial growth at 5 times of EC50 after 12 hrs by Giemsa staining-based microscopic analysis. Format: functional, organism-based. An outline of the steps:
(§1)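 Dd2 cultures tightly synchronized by magnetic separation and sorbitol were dosed at 5 × EC50 at 6, 18, 30 or 42 h post-invasion. Controls: DHA 50 nM, atovaquone 6.6 nM, DMSO 0.1%. Sampled every 12 h for Giemsa thin smears and for flow cytometry: glutaraldehyde/paraformaldehyde fixation, Triton permeabilization, RNAse, 500 nM YOYO-1, 500,000 events/sample. Three independent biological replicates.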

Data set [2] concerns Plasmodium falciparum. Nature of the data set: Parasiticidal activity against chloroquine-resistant Plasmodium falciparum Dd2 infected in RBC assessed as reduction in parasitemia at 5 times of EC50 incubated for 6 to 48 hrs followed by compound washout and then incubated for 96 hrs by Giemsa staining based microscopic analysis. Format: functional, organism-based. The note with it: time hrs 6-48. An outline of the steps:
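Controls: 0.15% DMSO, DHA 50 nM, atovaquone 6.6 nM. Drug removed by three RPMI washes, then parasitemia followed daily for 96 h by Giemsa thin smears. Three independent biological replicates.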

In data set [3] the test system is Plasmodium falciparum. Nature of the data set: Antiplasmodial activity against synchronous gametocyte late stage of Plasmodium falciparum 3D7 harboring luc7 incubated for 72 hrs by ONE-Glo luciferase assay. Format: functional, organism-based. The note with it: 3D7, 72 h. An outline of the steps:
(§2)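 Gametocytes of P. falciparum 3D7 luc7 induced by nutrient starvation, cultured in heparin medium to remove asexual stages, Percoll-purified as early (II–III) or late (IV–V) stage. 50,000 gametocytes/well exposed 72 h to a 19-point gradient, 0.038 nM–10 μM. ONE-Glo luciferase read after 5 min. EC50 by nonlinear curve fit; three experiments.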

Data set [4] in a line: Half life in mouse liver microsomes at 1 uM after 60 mins in presence of NADPH by LC-MS analysis. The format is ADME, Microsome. Conditions: 1 h. An outline of the steps:
(§3)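 Mouse liver microsomes (0.5 mg/mL final protein) in 0.1 M phosphate, pH 7.4, with compound at 1 μM, 37 °C with shaking. Aliquots were quenched in cold acetonitrile and centrifuged; LC–MS gave parent peak area at 60 min relative to 0 min.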
(In general: Liver microsomes are a subcellular fraction often used to study metabolism.)

Data set [5] deals with Plasmodium berghei. Briefly: Antiplasmodial activity against Plasmodium berghei ANKA expressing luciferase infected in Swiss Webster mouse at 100 mg/kg, po for 5 days using monophosphate salt form of compound by luminescence based assay. The note with it: time 5.0 day. The format is functional, organism-based. An outline of the steps: (§4)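 Female Swiss Webster mice got 10³ RBC infected with luciferase-expressing P. berghei ANKA. From 48 h post-infection, groups of five were gavaged once daily for 5 days in 2% methylcellulose/0.5% Tween 80, against a vehicle control. On day 7, mice received 150 mg/kg D-luciferin in PBS, and bioluminescence was imaged by IVIS as a measure of parasite load.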

Data set [6] is described as follows: Intrinsic clearance in mouse liver microsomes assessed as parent compound at 1 uM after 60 mins in presence of NADPH by LC-MS analysis. The format is ADME, Microsome. An outline of the steps: as §3
A short description of data set [7]: Selectivity index, ratio of EC50 for cytotoxicity against human HepG2 cells to antiplasmodial activity against chloroquine-resistant Plasmodium falciparum Dd2. The format is toxicity, cell-based. The note with it: read-out: Ratio EC50.
For data set [8], the system named is Hemozoin. Briefly: Inhibition of beta-hematin formation after 16 hrs by inverted microscopic analysis. The note with it: dose microM 12.5-200, time 16.0 hrs. An outline of the steps:
(§5)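 Hemin (2 mM stock in 0.1 M NaOH; 100 μM final), propionate buffer pH 5.2 and sonicated phosphatidylcholine were incubated with a compound concentration series for 16 h at 37 °C with gentle shaking. Crystals were imaged by inverted microscope before quenching with 7.5% SDS in bicarbonate, pH 9.1. Free hemin was measured at 405 nm against a 0–16 μM calibration. Three independent experiments.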

Data set [9] can be described thus: Stability of compound in mouse liver microsomes assessed as parent compound remaining at 1 uM after 60 mins in presence of NADPH by LC-MS analysis. The note with it: 1 h. The format is ADME, Microsome. An outline of the steps: as §3
The test system of data set [10] is Plasmodium berghei. Briefly: Antiplasmodial activity against Plasmodium berghei ANKA expressing luciferase infected in Swiss Webster mouse at 25 mg/kg, po for 5 days using monophosphate salt form of compound by luminescence based assay. The format is functional, organism-based. The note with it: time 5.0 day. An outline of the steps:
as §4

Data set [11] concerns Plasmodium falciparum. Nature of the data set: Antiplasmodial activity against chloroquine-resistant Plasmodium falciparum Dd2 infected in human erythrocytes assessed as reduction in microbial growth after 72 hrs by SYBR green I staining based fluorescence assay. The format is functional, organism-based. Conditions: Dd2, Erythrocyte. An outline of the steps: (§6)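 SYBR Green I assay: twofold serial dilutions on P. falciparum cultures at 1% parasitemia, 1% hematocrit, 37 °C, 5% CO₂, 72 h, max 0.1% DMSO. DMSO and CQ as growth and inhibition controls. Plates frozen at −80 °C, thawed, lysed in Tris/saponin/EDTA/Triton buffer with 0.01% SYBR Green I, 1 h dark at room temperature. Fluorescence read at 485 ex/530 em. EC50 by nonlinear dose–response fit.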

The test system of data set [12] is Plasmodium falciparum. Briefly: Antiplasmodial activity against synchronous gametocyte early stage of Plasmodium falciparum 3D7 harboring luc7 incubated for 72 hrs by ONE-Glo luciferase assay. The format is functional, organism-based. Conditions: 3D7, 72 h. An outline of the steps: as §2
Data set [13] is described as follows: Resistant index, ratio of EC50 for antiplasmodial activity against chloroquine-resistant Plasmodium falciparum Dd2 to antiplasmodial activity against chloroquine-sensitive Plasmodium falciparum 3D7. Format: functional.
Data set [14] concerns Plasmodium falciparum. Nature of the data set: Antiplasmodial activity against chloroquine-sensitive Plasmodium falciparum 3D7 infected in human erythrocytes assessed as reduction in microbial growth after 72 hrs by SYBR green I staining based fluorescence assay. Format: functional, organism-based. Conditions: 3D7, Erythrocyte. An outline of the steps:
as §6

Data set [15] has as its system Plasmodium falciparum. Nature of the data set: Antiplasmodial activity against late trophozoite synchronized chloroquine-resistant Plasmodium falciparum Dd2 reduction in microbial growth at 5 times of EC50 after 12 hrs by YOYO-1 staining-based flow cytometric analysis. The format is functional, organism-based. An outline of the steps: as §1
In general terms: Flow cytometry measures light scatter and fluorescence of single cells or particles in a stream.

A further data set concerns HepG2. Nature of the data set: Cytotoxicity against human HepG2 cells assessed as reduction in cell viability after 48 hrs by MTS assay. The format is cell-based. The note with it: HepG2, 48 h. An outline of the steps: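 HepG2 cells were seeded at 2250 per well and grown 24 h at 37 °C, 5% CO₂. Serial dilutions starting at 25 μM were added for a further 48 h. MTS was then added for 3 h at 37 °C and absorbance read at 490 nm. EC₅₀ came from nonlinear dose–response fits.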
Background: Formazan colour is commonly taken as a measure of viable cells.

The subject of data set [16] is Plasmodium falciparum. Briefly: Potency index, ratio of EC50 for UCF501 to test compound EC50 for antiplasmodial activity against chloroquine-resistant Plasmodium falciparum Dd2 infected in human erythrocytes assessed as reduction in microbial growth after 72 hrs by SYBR green I staining based fluorescence assay. Format: functional, Erythrocyte. An outline of the steps:
as §6

Data set [17] concerns Plasmodium berghei. Nature of the data set: Antiplasmodial activity against Plasmodium berghei ANKA expressing luciferase infected in BALB/c mouse assessed as mean survival days at 100 mg/kg, po for 4 days using monophosphate salt form of compound (reference value: 8 day). The format is functional. Conditions: time 4 day.
Data set [18] deals with Plasmodium falciparum. Nature of the data set: Antiplasmodial activity against synchronized chloroquine-resistant Plasmodium falciparum Dd2 reduction in microbial growth 5 times of EC50 treated with compound at 6 to 30 hrs post infection measured after 12 hrs by Giemsa staining-based microscopic analysis. The format is functional, organism-based. An outline of the steps: as §1

Data set [19] in a line: Toxicity in BALB/c mouse infected with Plasmodium berghei ANKA expressing luciferase assessed as reduction in mobility at 25 to 100 mg/kg, po for 4 days measured up to 30 days. Format: organism-based. Conditions: in vivo, 96 h, dose 25-100 mg/kg, time 4 day. An outline of the steps: (§7)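 Female BALB/c mice (10 weeks, ~20 g), five per group, were inoculated i.p. with 10⁶ P. berghei ANKA 676m1cl1-parasitized RBC. Oral gavage in 2% methylcellulose/0.5% Tween 80, once daily for 4 days starting 4 h post-infection, against a vehicle control. Tail-blood Giemsa smears from day 4. Signs and body weight were followed. Sacrifice at 40% parasitemia; cure meant a negative smear at day 30. Kaplan–Meier, log-rank.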

Data set [20] concerns Hemozoin. Nature of the data set: Inhibition of beta-hematin formation at 12.5 to 200 uM after 16 hrs by inverted microscopic analysis. The note with it: dose microM 12.5-200, time 16.0 hrs. An outline of the steps: as §5
Data set [21] has as its system Plasmodium falciparum. Briefly: Antiplasmodial activity against synchronized chloroquine-resistant Plasmodium falciparum Dd2 reduction in microbial growth at 5 times of EC50 treated with compound at 42 hrs post infection measured after 12 hrs by Giemsa staining-based microscopic analysis. Format: functional, organism-based. An outline of the steps:
as §1

Data set [22] is described as follows: Toxicity in BALB/c mouse infected with Plasmodium berghei ANKA expressing luciferase assessed as hypotrichosis at 25 to 100 mg/kg, po for 4 days measured up to 30 days. Format: organism-based. The note with it: in vivo, 96 h, dose 25-100 mg/kg, time 4 day. An outline of the steps:
as §7

Data set [23] relates to Plasmodium berghei. Nature of the data set: Antiplasmodial activity against Plasmodium berghei ANKA expressing luciferase infected in BALB/c mouse at 25 mg/kg, po for 4 days using monophosphate salt form of compound by Giemsa staining based microscopic analysis. The note with it: time 4.0 day. The format is functional, organism-based. An outline of the steps: as §7
The nature of data set [24]: Toxicity in BALB/c mouse infected with Plasmodium berghei ANKA expressing luciferase assessed as reduction in weight at 25 to 100 mg/kg, po for 4 days measured up to 30 days. The note with it: in vivo, 96 h, dose 25-100 mg/kg, time 4 day. Format: organism-based. An outline of the steps:
as §7

In data set [25] the test system is Plasmodium falciparum. Nature of the data set: Induction of morphological changes in chloroquine-resistant Plasmodium falciparum Dd2 assessed as appearance of membrane-bound structure at 5 times of EC50 measured after 1.5 to 12 hrs by TEM analysis. Format: functional, organism-based. The note with it: time hrs 1.5-12. An outline of the steps:
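Fixed in 2% paraformaldehyde/2.5% glutaraldehyde in cacodylate pH 7.4, post-fixed in 1% OsO₄, en bloc 1% uranyl acetate, ethanol-dehydrated, Eponate-embedded. 95 nm sections stained with uranyl acetate/lead citrate for TEM.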

Data set [26] concerns Plasmodium falciparum. Briefly: Antiplasmodial activity against synchronized chloroquine-resistant Plasmodium falciparum Dd2 reduction in microbial growth 5 times of EC50 treated with compound at 6 to 30 hrs post infection measured after 12 hrs by YOYO-1 staining-based flow cytometric analysis. The format is functional, organism-based. An outline of the steps: as §1
Data set [27] is described as follows: Toxicity in BALB/c mouse infected with Plasmodium berghei ANKA expressing luciferase assessed as hunched posture at 25 to 100 mg/kg, po for 4 days measured up to 30 days. Format: organism-based. The note with it: in vivo, 96 h, dose 25-100 mg/kg, time 4 day. An outline of the steps:
as §7

For data set [28], the system named is Plasmodium falciparum. Briefly: Antiplasmodial activity against synchronized chloroquine-resistant Plasmodium falciparum Dd2 reduction in microbial growth 5 times of EC50 treated with compound at 42 hrs post infection measured after 12 hrs by YOYO-1 staining-based flow cytometric analysis. Format: functional, organism-based. An outline of the steps:
as §1

Active and inactive are the calls of the source. The rule behind the calls is not given here.

Take `CN(C)CCNc1cc(/C=C/c2ccc(F)cc2)nc2ccc(Cl)cc12`: the result in the data set on Plasmodium falciparum [1], in the data set with Plasmodium falciparum [2], in the data set on Plasmodium berghei [5], in the data set with Plasmodium berghei [10] and in the data set on Plasmodium falciparum [15] was Active. Moreover, the EC50 in the data set with Plasmodium falciparum [3] is 2050 nM; with Plasmodium falciparum [11], 4.8 nM; in the data set with Plasmodium falciparum [12], 591 nM; in the data set with Plasmodium falciparum [14], 8.7 nM; in the data set with HepG2, 5330 nM. In addition, the t1/2 in data set [4] is given as 55.2 min. For the same molecule, the CLH in [6] was 25.1 µL/min/mg. For the same molecule, the selectivity ratio in data set [7] came to 1110. The inhibition result with Hemozoin [8] was “Dose-dependent effect”. Also, the Stabilty in data set [9] turned out to be 47.1%. Further, the Ratio EC50 in data set [13] turned out to be 0.6; in the data set with Plasmodium falciparum [16], 14.
Take `CN(C)CCNc1cc(/C=C/c2ccc(C(F)(F)F)cc2)nc2ccc(Cl)cc12`: the result in the data set with Plasmodium falciparum [2], with Plasmodium falciparum [18], in the data set with Plasmodium berghei [5], in the data set on Plasmodium berghei [23], with Plasmodium falciparum [25] and in the data set with Plasmodium berghei [10] was Active. Besides, the outcome in the data set on Plasmodium falciparum [26] was Active. For the same molecule, the MSD with Plasmodium berghei [17] is 30 days. The EC50 came to 394 nM in the data set on Plasmodium falciparum [3]; 10.9 nM in the data set with Plasmodium falciparum [11]; 472 nM in the data set on Plasmodium falciparum [12]; 16.8 nM with Plasmodium falciparum [14]; 11200 nM in the data set with HepG2. Further, the Activity entry in [19], in data set [22], in data set [24] and in data set [27] was “Non-Toxic” in each case. In the data set on Hemozoin [20], the inhibition result was “inactive”. The outcome with Plasmodium falciparum [21] and in the data set with Plasmodium falciparum [28] was inactive. Moreover, the CLH in [6] turned out to be 13.3 µL/min/mg. In addition, the selectivity ratio in data set [7] came to 1030. In addition, the Stabilty in [9] is 67.1%. Moreover, the Ratio EC50 in data set [13] is 0.6.

One may read the EC50 as the concentration needed to bring the measured effect to its halfway point.
